ChEMBL document CHEMBL5678808, “Human target validation of phosphoinositide 3-kinase (PI3K)β: effects on platelets and insulin sensitivity, using AZD6482 a novel PI3Kβ inhibitor” (J Thromb Haemost, 2012)

Tests used:
[1] = target: Dual specificity tyrosine-phosphorylation-regulated kinase 1A (Rattus norvegicus) (UniProt Q63470); assay: Inhibition of rat DYRK1A at 10 uM relative to control
[2] = target: Proto-oncogene tyrosine-protein kinase Src (Homo sapiens, UniProt P12931); assay: Inhibition of human src
Proto-oncogene tyrosine-protein kinase Src, sequence (P12931 2-536 limits assumed): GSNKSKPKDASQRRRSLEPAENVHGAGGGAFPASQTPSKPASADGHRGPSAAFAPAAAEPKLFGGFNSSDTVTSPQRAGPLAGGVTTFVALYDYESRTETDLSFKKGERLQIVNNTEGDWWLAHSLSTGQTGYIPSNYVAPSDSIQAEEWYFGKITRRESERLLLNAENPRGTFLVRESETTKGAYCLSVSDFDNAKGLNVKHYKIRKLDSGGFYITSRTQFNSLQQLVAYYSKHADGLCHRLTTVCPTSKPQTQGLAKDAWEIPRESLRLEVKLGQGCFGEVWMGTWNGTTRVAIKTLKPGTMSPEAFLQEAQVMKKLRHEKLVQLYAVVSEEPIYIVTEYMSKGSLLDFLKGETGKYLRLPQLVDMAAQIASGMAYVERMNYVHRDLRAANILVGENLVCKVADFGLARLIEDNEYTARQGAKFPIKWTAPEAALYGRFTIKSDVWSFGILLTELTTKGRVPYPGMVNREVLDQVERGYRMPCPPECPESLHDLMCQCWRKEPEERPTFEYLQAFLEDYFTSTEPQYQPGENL

[3] = Plasma concentration in Sprague-Dawley rat hyperinsulinemic-euglycemic glucose clamp model at […], iv for 2 mins followed by 50 ug/kg/min, iv for 28 mins; format: ADME, organism-based; details: time 30 min
Method in brief: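 Plasma drug levels were sampled during the drug-infusion clamp period (Clamp2) in anesthetized rats under a human-insulin hyperinsulinemic–euglycemic clamp. I.v. regimens were 1000 μg kg−1 + 50 μg kg min−1 or 6000 μg kg−1 + 300 μg kg min−1; mean ± SEM, n = 4–5/group.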

[4] = Toxicity in Sprague-Dawley rat assessed as change in blood pressure at 30000 ug/kg, iv for 2 mins followed by 1500 ug/kg/min, iv for 28 mins; format: organism-based; details: in vivo, 30 mg/kg, 0.5 h, time 30 min
[5] = target: Homeodomain-interacting protein kinase 2 (Homo sapiens) (UniProt Q9H2X6); assay: Inhibition of human HIPK2 at 10 uM relative to control
Homeodomain-interacting protein kinase 2 (Homo sapiens), sequence (Q9H2X6 whole entry, looked up): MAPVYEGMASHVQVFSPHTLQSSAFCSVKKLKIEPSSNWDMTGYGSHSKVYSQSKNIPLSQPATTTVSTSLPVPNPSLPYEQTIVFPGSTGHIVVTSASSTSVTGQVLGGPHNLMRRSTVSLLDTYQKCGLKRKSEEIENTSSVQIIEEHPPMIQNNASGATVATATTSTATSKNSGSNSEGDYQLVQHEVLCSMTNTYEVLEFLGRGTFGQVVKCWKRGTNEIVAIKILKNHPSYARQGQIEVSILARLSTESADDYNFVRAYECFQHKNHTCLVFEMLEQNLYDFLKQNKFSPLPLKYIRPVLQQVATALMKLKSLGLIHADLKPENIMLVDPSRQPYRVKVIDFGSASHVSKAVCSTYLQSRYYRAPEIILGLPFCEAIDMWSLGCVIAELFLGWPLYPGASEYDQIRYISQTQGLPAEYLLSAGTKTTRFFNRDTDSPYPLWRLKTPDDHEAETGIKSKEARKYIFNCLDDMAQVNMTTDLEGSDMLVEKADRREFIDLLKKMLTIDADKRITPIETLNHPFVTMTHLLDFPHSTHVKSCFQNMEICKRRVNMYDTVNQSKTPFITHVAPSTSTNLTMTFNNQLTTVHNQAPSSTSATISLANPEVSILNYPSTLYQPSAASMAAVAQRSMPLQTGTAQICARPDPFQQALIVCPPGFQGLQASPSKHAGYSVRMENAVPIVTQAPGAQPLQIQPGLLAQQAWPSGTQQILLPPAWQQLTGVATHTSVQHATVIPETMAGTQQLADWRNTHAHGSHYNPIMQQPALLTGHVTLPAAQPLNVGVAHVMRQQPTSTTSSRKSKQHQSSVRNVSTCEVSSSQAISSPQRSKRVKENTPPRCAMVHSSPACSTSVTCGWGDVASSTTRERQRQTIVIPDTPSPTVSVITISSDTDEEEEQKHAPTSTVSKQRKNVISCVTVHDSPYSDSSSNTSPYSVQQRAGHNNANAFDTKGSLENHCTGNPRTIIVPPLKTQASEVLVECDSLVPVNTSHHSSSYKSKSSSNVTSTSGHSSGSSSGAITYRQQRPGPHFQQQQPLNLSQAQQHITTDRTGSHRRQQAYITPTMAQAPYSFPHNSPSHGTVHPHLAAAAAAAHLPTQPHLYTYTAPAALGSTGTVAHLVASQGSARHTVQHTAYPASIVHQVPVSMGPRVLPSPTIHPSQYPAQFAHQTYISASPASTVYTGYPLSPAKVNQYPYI

[6] = organism: Rattus norvegicus; assay: Inhibition of rat AMPK at 10 uM relative to control
[7] = tested on: Rattus norvegicus; assay: Insulin sensitizing activity in Sprague-Dawley rat hyperinsulinemic-euglycemic glucose clamp model assessed as basal glucose level during infusion of human insulin at 6000 ug/kg/min, iv for 2 mins followed by 300 ug/kg/min, iv for 28 mins by colorimetry (reference value: 8.1 +/- 0.7 mM); format: functional; details: time 30 min, 0.5 h
Method in brief: (§1)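 Anesthetized rats; hyperinsulinemic–euglycemic clamp with human insulin infused. A baseline clamp (Clamp1) was followed by a second clamp (Clamp2) with vehicle or drug i.v. The drug was given as a low dose (1000 μg kg−1 + 50 μg kg min−1) or a high dose (6000 μg kg−1 + 300 μg kg min−1). Steady-state glucose infusion rate for euglycemia was recorded, with plasma glucose, human insulin and total insulin; mean ± SEM, n = 4–5/group.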

[8] = Toxicity in Sprague-Dawley rat assessed as change in blood pressure at 6000 ug/kg, iv for 2 mins followed by 300 ug/kg/min, iv for 28 mins; format: organism-based; details: in vivo, 6 mg/kg, 0.5 h, time 30 min
Method in brief: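 Blood pressure was monitored in anesthetized rats during hyperinsulinemic–euglycemic clamps. There was an initial control period, then i.v. drug at 1000 μg kg−1 + 50 μg kg min−1 or 6000 μg kg−1 + 300 μg kg min−1. Heart rate was also recorded.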

[9] = target: Proto-oncogene tyrosine-protein kinase LCK (Mus musculus) (UniProt P06240); assay: Inhibition of mouse LCK at 10 uM relative to control
Proto-oncogene tyrosine-protein kinase LCK (Mus musculus), sequence (P06240 whole entry, looked up, the tested form may be a part): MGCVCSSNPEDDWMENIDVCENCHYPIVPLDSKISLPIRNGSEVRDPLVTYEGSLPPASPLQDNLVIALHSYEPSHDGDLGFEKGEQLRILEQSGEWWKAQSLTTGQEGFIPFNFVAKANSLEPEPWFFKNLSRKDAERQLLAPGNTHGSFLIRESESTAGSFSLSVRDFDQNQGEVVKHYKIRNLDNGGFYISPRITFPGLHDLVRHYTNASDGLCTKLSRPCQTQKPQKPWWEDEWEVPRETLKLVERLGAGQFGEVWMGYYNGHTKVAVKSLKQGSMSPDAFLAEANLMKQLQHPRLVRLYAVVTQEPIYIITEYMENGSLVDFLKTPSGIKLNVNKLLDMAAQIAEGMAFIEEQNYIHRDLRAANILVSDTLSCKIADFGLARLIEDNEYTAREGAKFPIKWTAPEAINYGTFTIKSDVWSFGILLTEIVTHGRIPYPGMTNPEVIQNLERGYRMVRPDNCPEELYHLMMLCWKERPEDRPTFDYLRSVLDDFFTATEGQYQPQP

[10] = tested on: Canis familiaris; assay: Antithrombotic activity in iv dosed Beagle dog assessed as restoration of blood flow administered via bolus infusion for 29 mins; format: functional, organism-based; details: Canis lupus familiaris
Method in brief: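 Modified Folts' model of thrombosis in a damaged, stenosed femoral artery of anesthetized dogs. Animals first received saline vehicle. Consecutive i.v. doses then followed, each given over a 30-min period as a bolus (0.03–1.3 μg kg−1) plus an infusion (0.005–0.24 μg kg min−1). Read-outs were cyclic flow reductions, expressed as % restoration of blood flow, plus bleeding time, blood loss and plasma drug exposure. Mean ± SEM, n = 6.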

[11] = Renal clearance (0 to 24 hrs) in human at 121.5 to 364.5 mg, iv administered for 3 hrs via infusion by LC-MS/MS analysis; details: in vivo
[12] = Toxicity in Sprague-Dawley rat assessed as change in heart rate at 1000 ug/kg, iv for 2 mins followed by 50 ug/kg/min, iv for 28 mins; format: organism-based; details: in vivo, 1 mg/kg, 0.5 h, time 30 min
Method in brief: (§2)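 Overnight-fasted anesthetized rats got three consecutive escalating i.v. doses over 30 min each (n = 4/group). Heart rate and blood pressure were followed alongside end-of-interval blood samples for plasma drug exposure, glucose and insulin (relative HOMA index experiments).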

[13] = target: Serine/threonine-protein kinase Nek2 (Homo sapiens) (UniProt P51955); assay: Inhibition of human NEK2a at 10 uM relative to control
Serine/threonine-protein kinase Nek2 (Homo sapiens), sequence (P51955 whole entry): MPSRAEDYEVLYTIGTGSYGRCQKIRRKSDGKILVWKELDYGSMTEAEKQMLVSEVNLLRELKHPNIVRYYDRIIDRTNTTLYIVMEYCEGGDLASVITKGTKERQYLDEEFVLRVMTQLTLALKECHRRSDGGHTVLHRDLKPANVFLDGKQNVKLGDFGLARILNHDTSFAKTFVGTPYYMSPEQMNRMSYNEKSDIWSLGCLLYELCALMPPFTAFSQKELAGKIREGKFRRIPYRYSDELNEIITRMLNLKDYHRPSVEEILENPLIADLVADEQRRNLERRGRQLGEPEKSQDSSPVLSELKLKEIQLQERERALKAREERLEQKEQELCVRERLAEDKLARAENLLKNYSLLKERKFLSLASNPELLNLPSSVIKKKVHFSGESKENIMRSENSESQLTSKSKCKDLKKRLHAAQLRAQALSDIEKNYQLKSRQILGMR

[14] = target: Serine/threonine-protein kinase PAK 1 (Homo sapiens, UniProt Q13153); assay: Inhibition of human PAK1
[15] = Elimination half life in human at 40.5 to 455.8 mg, iv administered for 3 hrs via infusion by LC-MS/MS analysis; format: ADME, organism-based; details: in vivo, dose 40.5-455.8 mg, read-out: beta t1/2
Method in brief: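 Randomized, double-blind, placebo-controlled single ascending-dose study in healthy male volunteers aged 18–36. Each subject received a 3-h i.v. infusion (0.9–455.8 mg). Plasma levels were measured by protein precipitation and LC-MS/MS (LLOQ 0.005 μm), with non-compartmental PK analysis. Half-life was calculated only for the four highest dose groups. The 3-h sample was taken as Css.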

[16] = tested on: Rattus norvegicus; assay: Insulin sensitizing activity in Sprague-Dawley rat hyperinsulinemic-euglycemic glucose clamp model assessed as human insulin level during infusion of human insulin at 6000 ug/kg/min, iv for 2 mins followed by 300 ug/kg/min, iv for 28 mins measured during clamp 2 (reference value: 1.8 +/- 0.1 nM); format: functional; details: time 30 min, 0.5 h; method in brief: as §1
[17] = target: SRSF protein kinase 1 (Homo sapiens) (UniProt Q96SB4); assay: Inhibition of human SRPK1 at 10 uM relative to control
SRSF protein kinase 1 (Homo sapiens), sequence (Q96SB4 whole entry): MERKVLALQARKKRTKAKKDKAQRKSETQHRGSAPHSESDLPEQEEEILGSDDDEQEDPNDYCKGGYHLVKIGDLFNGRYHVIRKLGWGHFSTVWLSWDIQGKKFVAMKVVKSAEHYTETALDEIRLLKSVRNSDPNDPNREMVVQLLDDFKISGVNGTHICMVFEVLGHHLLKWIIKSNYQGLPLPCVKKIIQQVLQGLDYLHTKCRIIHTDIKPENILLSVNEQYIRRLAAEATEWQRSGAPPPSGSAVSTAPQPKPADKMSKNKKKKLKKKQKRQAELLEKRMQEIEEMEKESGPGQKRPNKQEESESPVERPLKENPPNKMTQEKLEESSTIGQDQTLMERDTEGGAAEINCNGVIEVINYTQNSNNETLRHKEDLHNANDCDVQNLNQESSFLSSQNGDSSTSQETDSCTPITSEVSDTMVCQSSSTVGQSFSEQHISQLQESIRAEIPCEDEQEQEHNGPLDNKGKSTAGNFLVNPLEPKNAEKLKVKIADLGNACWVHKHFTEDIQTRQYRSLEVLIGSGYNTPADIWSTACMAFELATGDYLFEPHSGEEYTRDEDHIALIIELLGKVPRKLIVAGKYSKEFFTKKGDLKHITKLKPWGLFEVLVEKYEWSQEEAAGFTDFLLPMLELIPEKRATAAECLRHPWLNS

[18] = Toxicity in Sprague-Dawley rat hyperinsulinemic-euglycemic glucose clamp model assessed as increase in blood pressure at 6000 ug/kg/min, iv for 2 mins followed by 300 ug/kg/min, iv for 28 mins; format: organism-based; details: in vivo, 0.5 h, time 30 min
Method in brief: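 Anesthetized rats underwent two consecutive hyperinsulinemic–euglycemic clamps with human insulin infusion: a baseline Clamp1, then Clamp2 with vehicle or AZD6482 i.v. (n = 4–5/group). Blood pressure and heart rate were followed during control periods and after drug administration. Steady-state glucose infusion rate maintained euglycemia.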

[19] = target: Tyrosine-protein kinase CSK (Homo sapiens, UniProt P41240); assay: Inhibition of human CSK
[20] = Toxicity in Sprague-Dawley rat assessed as change in heart rate at 6000 ug/kg, iv for 2 mins followed by 300 ug/kg/min, iv for 28 mins; format: organism-based; details: in vivo, 6 mg/kg, 0.5 h, time 30 min; method in brief: as §2
[21] = organism: Homo sapiens; assay: Inhibition of human CDK2/Cyclin A at 10 uM relative to control
[22] = target: Mitogen-activated protein kinase 15 (Homo sapiens) (UniProt Q8TD08); assay: Inhibition of human MAPK15 at 10 uM relative to control
Mitogen-activated protein kinase 15 (Homo sapiens), sequence (Q8TD08 whole entry): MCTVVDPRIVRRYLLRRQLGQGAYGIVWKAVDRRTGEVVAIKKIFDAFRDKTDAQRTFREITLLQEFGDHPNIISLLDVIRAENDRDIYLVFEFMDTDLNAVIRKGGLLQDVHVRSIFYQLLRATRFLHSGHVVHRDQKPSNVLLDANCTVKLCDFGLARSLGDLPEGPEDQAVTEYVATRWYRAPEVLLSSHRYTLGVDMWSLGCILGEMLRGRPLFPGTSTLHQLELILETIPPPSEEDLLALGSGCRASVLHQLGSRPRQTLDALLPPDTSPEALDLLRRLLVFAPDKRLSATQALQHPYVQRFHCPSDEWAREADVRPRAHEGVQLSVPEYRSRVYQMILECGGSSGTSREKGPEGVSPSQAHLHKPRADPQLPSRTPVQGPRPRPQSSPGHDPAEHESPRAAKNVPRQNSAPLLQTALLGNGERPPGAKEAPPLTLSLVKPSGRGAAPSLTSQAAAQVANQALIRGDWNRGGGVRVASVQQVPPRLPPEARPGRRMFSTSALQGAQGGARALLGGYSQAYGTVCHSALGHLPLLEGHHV

[23] = target: Tyrosine-protein kinase ZAP-70 (Homo sapiens, UniProt P43403); assay: Inhibition of human ZAP70
Tyrosine-protein kinase ZAP-70, sequence (P43403 whole entry): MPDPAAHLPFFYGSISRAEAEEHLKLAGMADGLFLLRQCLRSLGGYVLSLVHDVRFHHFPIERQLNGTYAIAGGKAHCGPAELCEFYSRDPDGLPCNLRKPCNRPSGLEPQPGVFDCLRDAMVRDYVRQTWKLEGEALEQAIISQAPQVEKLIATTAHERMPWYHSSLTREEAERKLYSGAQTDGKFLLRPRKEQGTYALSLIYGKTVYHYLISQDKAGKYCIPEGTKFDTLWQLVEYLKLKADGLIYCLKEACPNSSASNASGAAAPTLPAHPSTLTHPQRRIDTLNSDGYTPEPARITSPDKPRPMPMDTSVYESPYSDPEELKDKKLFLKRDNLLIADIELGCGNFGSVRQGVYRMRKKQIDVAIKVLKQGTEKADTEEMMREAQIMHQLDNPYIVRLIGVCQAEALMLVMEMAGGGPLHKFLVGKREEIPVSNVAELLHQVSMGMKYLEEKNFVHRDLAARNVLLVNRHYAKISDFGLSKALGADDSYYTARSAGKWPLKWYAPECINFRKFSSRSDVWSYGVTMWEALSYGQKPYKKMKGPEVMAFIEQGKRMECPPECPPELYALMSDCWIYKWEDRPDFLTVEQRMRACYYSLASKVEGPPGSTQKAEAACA

[24] = target: Calcium/calmodulin-dependent protein kinase type 1 (Homo sapiens) (UniProt Q14012); assay: Inhibition of human CAMK at 10 uM relative to control
Calcium/calmodulin-dependent protein kinase type 1 (Homo sapiens), sequence (Q14012 whole entry, looked up): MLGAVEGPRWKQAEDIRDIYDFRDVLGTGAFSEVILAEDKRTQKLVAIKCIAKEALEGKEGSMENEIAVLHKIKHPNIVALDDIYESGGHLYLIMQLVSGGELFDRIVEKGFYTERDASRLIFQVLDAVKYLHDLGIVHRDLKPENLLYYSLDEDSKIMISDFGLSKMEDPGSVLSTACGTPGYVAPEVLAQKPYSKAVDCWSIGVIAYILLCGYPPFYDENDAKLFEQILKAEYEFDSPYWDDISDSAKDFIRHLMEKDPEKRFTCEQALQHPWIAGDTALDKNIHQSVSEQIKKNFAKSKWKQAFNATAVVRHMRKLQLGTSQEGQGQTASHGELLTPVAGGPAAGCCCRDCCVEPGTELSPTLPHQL

[25] = target: Serine/threonine-protein kinase pim-3 (Homo sapiens) (UniProt Q86V86); assay: Inhibition of human PIM3 at 10 uM relative to control

inhibition [1]: 9%
IC50 [2]: 37 µM
concentration at 0.5 h [3]: 2300 nM
inhibition [5]: 1%
inhibition [6]: 14%
inhibition [9]: 11%
EC50 [10]: 0.35 µM
CL renal at 3 h [11]: 1.5 mL/min
inhibition [13]: 1.3%
IC50 [14]: > 336 µM
half-life [15]: ~20 min
inhibition [17]: -9.4%
IC50 [19]: 90 µM
inhibition [21]: -1.6%
IC50 [23]: > 999 µM
inhibition [24]: 9.7%
inhibition [25]: -5.9%
Compound: Cc1cc([C@@H](C)Nc2ccccc2C(=O)O)c2nc(N3CCOCC3)cc(=O)n2c1 [AZD-6482]
Activity [4]: Non-Toxic
Activity [7]: 7.7 mM
Activity [8]: Non-Toxic
Activity [12]: Non-Toxic
Activity [16]: 2.3 nM
Activity [18]: 15 mmHg
Activity [20]: Non-Toxic
inhibition [22]: 14%
